Test results taken from PubChem BioAssay.
Records with an inconclusive call do not appear.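 The calls were made as follows, unless noted: active = inhibition over a set limit, the all-compound mean plus 3 SD, in both replicate runs; inconclusive = over that limit in just one replicate run; inactive = at or under that limit in both runs.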

Columns and labels:
[1] = OD615 S. cerevisiae growth inhibition, permissive medium, pilot counter-assay, permissive growth control for S. cerevisiae lifespan shortening project (AID 705;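 active = growth inhibition above 25% in both replicates, a cutoff set 3 SD above the mean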); conditions: OD615, 24 h, at 10 µM, stronger effect = higher value
Outline: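 Material: engineered DeaD yeast; Compound: one dose 10 µM, DMSO 0.25% final; Detection: absorbance (optical density) at 615 nm; Buffer or medium: permissive raffinose/galactose medium; Timing: 24 h exposure, 30 °C.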

[2] = Restrictive medium S. cerevisiae growth inhibition, OD615, pilot screen of yeast lifespan reduction project, restrictive growth control (AID 706;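 active = growth inhibition above a set limit, 3 SD over mean compound inhibition, in both replicates, cut at about 43% in these data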;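 also: modified DeaD lifespan yeast strain shifted to restrictive glucose medium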); conditions: OD615, 48 h, at 10 µM, stronger effect = higher value
Outline: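 Buffer or medium: restrictive glucose medium (CSMM-D); test system: modified S. cerevisiae; doses: single dose of 10 µM compound final, 0.25% DMSO; schedule: 48 h compound exposure at 30 °C; detection: absorbance (optical density) measured at 615 nm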

[3] = viability gain of MRP-1-high H69AR cells under doxorubicin, pilot screen, MRP-1 activator project, CellTiter-Glo, duplicate (AID 807;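 active = viability increase at or above a cutoff of the median across tested compounds plus 3 SD, cut at about 8.5% in these data, passing the limit was not always enough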;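 also: compound pretreatment 18-22 h then 72 h combined with doxorubicin; 0% = doxorubicin alone and 100% = vehicle without doxorubicin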); conditions: H69AR viability with doxorubicin, CellTiter-Glo luminescence; at 10 µM; stronger effect = higher value
[4] = growth suppression of beta-catenin knockout HCT116, pilot screen, human colon tumor cells (AID 823;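 active = cell viability at or below a set limit in both duplicate runs, the limit being the all-compound median minus 4 SD, cut at about 23% in these data, passing the limit was not always enough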;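 also: 0% = wells killed by 20 µM Hyamine and 100% = untreated DMSO cell wells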); conditions: CellTiter-Glo, 60 h, at 10 µM, stronger effect = lower value
[5] = growth suppression of PTEN-deleted HCT116, pilot screen, cell-based, HCT116 clonal line, CellTiter-Glo (AID 824;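 active = viability at or below 27.92% in each of two runs, the all-compound median minus 4 SD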;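 also: 0% = 20 µM Hyamine control and 100% = vehicle cell control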); conditions: 60 h, at 10 µM, stronger effect = lower value
[6] = inhibitors of the yeast RAM network, pilot screen, dse1pr::URA3 reporter, 5-FOA selection (AID 869);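 also: 0% = DMSO wells with no growth and 100% = 10 µM 1-NA-PP1 with full growth; RAM network block rescues cells from 5-FOA so hits raise OD615 growth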; conditions: S. cerevisiae dse1pr::URA3 5-FOA growth, OD615, 2 d; at 10 µM; stronger effect = higher value; strain carries analog-sensitive mutant Cbk1 kinase
[7] = RAM signaling pathway blockade in yeast – S. cerevisiae, Pdr1DBD-CYC8 efflux-inhibited sensitized strain, primary screen (AID 1298;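 active = RAM network inhibition above 8.4% in each of two replicates, 3 SD over the compound average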;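 also: 0% = DMSO untreated cells without growth and 100% = 10 µM 1-NA-PP1 full growth; higher means more yeast growth rescued from 5-FOA killing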); conditions: S. cerevisiae cbk1-as DSE1-URA3 strain, 5-FOA growth OD615, 2 d; at 50 µM; stronger effect = higher value

Cc1ccc(C)c(N2CCN(c3ncnc4c3cnn4-c3ccccc3)CC2)c1
inactive: growth inhibition [1] -11.6% | growth inhibition [2] -18.3% | viability increase [3] 2.4% | viability [4] 72.5% | viability [5] 68.6% | inhibition [6] 3.82% | RAM network inhibition [7] 7.43%

CCOCCCNC(=O)c1cccs1
inactive: growth inhibition [1] -5.41% | growth inhibition [2] -4.17% | viability increase [3] -1.31% | viability [4] 91% | viability [5] 94.4% | inhibition [6] 2.22% | RAM network inhibition [7] 0.76%

CCSC1=N/C(=C\c2ccc(C(=O)O)cc2)C(=O)S1
inactive: growth inhibition [1] -3.9% | growth inhibition [2] -3.52% | viability increase [3] -2.03% | viability [4] 95.4% | viability [5] 100% | inhibition [6] 1.83% | RAM network inhibition [7] 8.27%

O=C(NCc1cccs1)C1CCCN(S(=O)(=O)c2cccc3cccnc23)C1 (stereo unspecified)
inactive: growth inhibition [1] 8.41% | growth inhibition [2] 2.37% | viability increase [3] -1.59% | viability [4] 94.8% | viability [5] 90.4% | inhibition [6] 1.41% | RAM network inhibition [7] 2.64%

CC(C)CC(=O)Nc1c2c(nn1-c1ccc(F)cc1)CSC2
inactive: growth inhibition [1] -13.9% | growth inhibition [2] -14.5% | viability increase [3] -1.7% | viability [4] 91.1% | viability [5] 90.9% | inhibition [6] 1.46% | RAM network inhibition [7] 5.43%

Cn1c(=O)oc2cc(S(=O)(=O)NCc3ccco3)ccc21
inactive: growth inhibition [1] 2.12% | growth inhibition [2] 5.31% | viability increase [3] -4.38% | viability [4] 101% | viability [5] 93.8% | inhibition [6] 1.41% | RAM network inhibition [7] 3.2%

COc1ccc(CSc2nnnn2C)cc1F
inactive: growth inhibition [1] -3.21% | growth inhibition [2] 4.8% | viability increase [3] -0.89% | viability [4] 91.4% | viability [5] 95% | inhibition [6] 2.62% | RAM network inhibition [7] -0.46%

Cc1cc(Nc2ccc(Br)cc2F)n2ncnc2n1
inactive: growth inhibition [1] -2.09% | growth inhibition [2] 11.9% | viability increase [3] -3.52% | viability [4] 90.6% | viability [5] 87.2% | inhibition [6] 0.76% | RAM network inhibition [7] -0.94%

N#Cc1ccccc1N=C1CCCN1Cc1ccccc1
inactive: growth inhibition [1] -3.08% | growth inhibition [2] 9.46% | viability increase [3] 0.25% | viability [4] 88.8% | viability [5] 95.2% | inhibition [6] 0.63% | RAM network inhibition [7] 4.48%

Cc1nc2sc(C(c3cccs3)N3CCN(c4cccc(Cl)c4)CC3)c(O)n2n1 (stereo unspecified)
inactive: growth inhibition [1] -5.61% | growth inhibition [2] 2.47% | viability increase [3] 2.07% | viability [4] 93.7% | viability [5] 83.5% | inhibition [6] 2.32% | RAM network inhibition [7] 5.45%

c1ccc(-c2csc3ncn4cnnc4c23)cc1
inactive: growth inhibition [1] -7.59% | growth inhibition [2] 2.29% | viability increase [3] -1.06% | viability [4] 97.8% | viability [5] 91.4% | inhibition [6] 1.15% | RAM network inhibition [7] 2.91%

CC1(C)CC(=O)c2cc(C(=O)N3CCN(CCO)CC3)c(=O)n(-c3ccc(Cl)cc3)c2C1
inactive: growth inhibition [1] -6.56% | growth inhibition [2] -25.4% | viability increase [3] -0.93% | viability [4] 103% | viability [5] 100% | inhibition [6] 1.81% | RAM network inhibition [7] 3.06%

O=C(O)C1CCCCC1C(=O)NCc1cn2ccccc2n1 (stereo unspecified)
inactive: growth inhibition [1] -16.1% | growth inhibition [2] -10.5% | viability increase [3] -1.38% | viability [4] 110% | viability [5] 93.7% | inhibition [6] 0.43% | RAM network inhibition [7] 9.11%

O=C(CCCOc1ccccc1)NCC1CCCO1 (stereo unspecified)
inactive: growth inhibition [1] -3.87% | growth inhibition [2] -6.75% | viability increase [3] -2.68% | viability [4] 96.5% | viability [5] 91.5% | inhibition [6] 4.06% | RAM network inhibition [7] 0.83%

O=C(Cc1ccccc1)n1nc(-c2ccccc2)nc1NCc1ccco1
inactive: growth inhibition [1] -16.6% | growth inhibition [2] -14.8% | viability increase [3] -2.03% | viability [4] 99.5% | viability [5] 98.1% | inhibition [6] 1.27% | RAM network inhibition [7] 4.38%

O=C(CSc1ccc2nnc(-c3ccc(F)cc3)n2n1)N1CCOCC1
inactive: growth inhibition [1] -5.25% | growth inhibition [2] -2.17% | viability increase [3] -2.97% | viability [4] 105% | viability [5] 96.6% | inhibition [6] 0.08% | RAM network inhibition [7] 0.47%

Cc1ccccc1NC(=O)c1ccc(S(=O)(=O)N(C)C)cc1
inactive: growth inhibition [1] -9.3% | growth inhibition [2] -2.52% | viability increase [3] 0.67% | viability [4] 102% | viability [5] 94% | inhibition [6] 2.17% | RAM network inhibition [7] 2.21%

Cc1cc(OCC(=O)Nc2cc(-c3nn4c(C)nnc4s3)ccc2C)ccc1Cl
inactive: growth inhibition [1] 2.82% | growth inhibition [2] 27.5% | viability increase [3] -0.6% | viability [4] 95.6% | viability [5] 82% | inhibition [6] 2.49% | RAM network inhibition [7] 6.32%
